Source: ChEMBL document CHEMBL3227981, “Studies on biologically active nucleosides and nucleotides. 5. Synthesis and antitumor activity of some 2,2'-anhydro-1-(3',5'-di-O-acyl-beta-D-arabinofuranosyl)cytosine salts and 2,2'-anhydro-1-(3'-O-acyl-beta-D-arabinofuranoxyl)cytosine 5'-phosphates” (J Med Chem, 1979)

What was measured:
[1] = test system: L1210; test: Antitumor activity against mouse L1210 cells allografted in BDF1 mouse assessed as increase of host life span at 100 mg/kg, po qd for 5 days; format: functional
How it was run: (§1)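 L1210 cells (1×10^5) were implanted ip in BDF1 mice. Oral dosing began 24 h later and ran once daily for 5 days, with compound in 0.9% saline containing 0.1% HCO-60 as solution or suspension. Six to ten mice per group. Percent ILS was (T/C − 1) × 100 on mean survival time, with a 30-day observation period.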

[2] = test system: L1210; test: Antitumor activity against mouse L1210 cells allografted in BDF1 mouse assessed as increase of host life span at 200 mg/kg, po qd for 5 days; format: functional; how it was run: as §1
[3] = Toxicity in ip dosed ICR mouse up to 3 weeks; format: organism-based; conditions: in vivo
How it was run: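 Maximum tolerated dose was set from a single ip injection into three female ICR mice weighing 20–21 g, followed by 3 weeks of observation.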

[4] = test system: L1210; test: Antitumor activity against mouse L1210 cells allografted in BDF1 mouse assessed as increase of host life span at 25 mg/kg, ip qd for 5 days; format: functional; conditions: route intraperitoneal
How it was run: (§2)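 BDF1 mice were given 1×10^5 L1210 cells ip. Compound was dissolved or suspended in 0.9% NaCl with 0.1% HCO-60 and given ip daily for 5 days, starting 24 h after inoculation. Groups had 6–10 mice. ILS = (T/C − 1) × 100, from mean survival time of treated versus control mice, observed over 60 days.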

[5] = test system: L1210; test: Antitumor activity against mouse L1210 cells allografted in BDF1 mouse assessed as increase of host life span at 6.25 mg/kg, ip qd for 5 days; format: functional; conditions: route intraperitoneal; how it was run: as §2
[6] = test system: L1210; test: Antitumor activity against mouse L1210 cells allografted in BDF1 mouse assessed as increase of host life span at 100 mg/kg, ip qd for 5 days; format: functional; conditions: route intraperitoneal; how it was run: as §2

F[B-](F)(F)F.[NH2+]=c1ccn2c(n1)O[C@@H]1[C@H](OC(=O)CCCl)[C@@H](COC(=O)CCCl)O[C@H]12
Activity [1]: 9% | Activity [2]: 38.5%

Cl.N=c1ccn2c(n1)O[C@@H]1[C@H](OC(=O)CCCCCCCCCCBr)[C@@H](COC(=O)CCCCCCCCCCBr)O[C@H]12
MTD at 504 h [3]: 300 mg/kg | Activity [4]: 61.5% | Activity [5]: 12.8% | Activity [6]: 145.9%

Cc1ccc(C(=O)OC[C@H]2O[C@@H]3[C@H](Oc4nc(=N)ccn43)[C@@H]2OC(=O)c2ccc(C)cc2)cc1.Cl
MTD at 504 h [3]: 750 mg/kg | Activity [4]: 37.3% | Activity [1]: 14.7% | Activity [2]: 30.7% | Activity [6]: 81.3%

CCOc1ccc(C(=O)OC[C@H]2O[C@@H]3[C@H](Oc4nc(=N)ccn43)[C@@H]2OC(=O)c2ccc(OCC)cc2)cc1.Cl
MTD at 504 h [3]: 500 mg/kg | Activity [4]: 33.3% | Activity [6]: 67.5%

CCCCCCCCOc1ccc(C(=O)OC[C@H]2O[C@@H]3[C@H](Oc4nc(=N)ccn43)[C@@H]2OC(=O)c2ccc(OCCCCCCCC)cc2)cc1.Cl
MTD at 504 h [3]: 300 mg/kg | Activity [6]: 12.8%

Cl.N=c1ccn2c(n1)O[C@@H]1[C@H](OC(=O)c3ccccc3Cl)[C@@H](COC(=O)c3ccccc3Cl)O[C@H]12
MTD at 504 h [3]: < 300 mg/kg | Activity [4]: 25.6% | Activity [2]: 28.2%

Cl.N=c1ccn2c(n1)O[C@@H]1[C@H](OC(=O)c3cccc(Cl)c3)[C@@H](COC(=O)c3cccc(Cl)c3)O[C@H]12
MTD at 504 h [3]: < 300 mg/kg | Activity [4]: 28.2% | Activity [2]: 38.5%

Cl.N=c1ccn2c(n1)O[C@@H]1[C@H](OC(=O)c3ccc(Cl)cc3)[C@@H](COC(=O)c3ccc(Cl)cc3)O[C@H]12
MTD at 504 h [3]: 750 mg/kg | Activity [4]: 31.3% | Activity [2]: 21.8% | Activity [6]: 105.1%

Cl.N=c1ccn2c(n1)O[C@@H]1[C@H](OC(=O)c3ccc(F)cc3)[C@@H](COC(=O)c3ccc(F)cc3)O[C@H]12
MTD at 504 h [3]: 500 mg/kg | Activity [4]: 10% | Activity [2]: 38.5% | Activity [6]: 47.4%

F[B-](F)(F)F.[NH2+]=c1ccn2c(n1)O[C@@H]1[C@H](OC(=O)c3cccc4ccccc34)[C@@H](COC(=O)c3cccc4ccccc34)O[C@H]12
MTD at 504 h [3]: 500 mg/kg | Activity [4]: 35.5% | Activity [6]: 82.1%

Cl.N=c1ccn2c(n1)O[C@@H]1[C@H](OC(=O)/C=C/c3ccco3)[C@@H](COC(=O)/C=C/c3ccco3)O[C@H]12
MTD at 504 h [3]: 300 mg/kg | Activity [4]: 20% | Activity [1]: 20% | Activity [2]: 26.7% | Activity [6]: 54.7%

CC(C)(C)C(=O)O[C@H]1[C@H]2Oc3nc(=N)ccn3[C@@H]2O[C@@H]1COC(=O)CCCCCCC(=O)OC[C@H]1O[C@@H]2[C@H](Oc3nc(=N)ccn32)[C@@H]1OC(=O)C(C)(C)C.Cl
MTD at 504 h [3]: < 300 mg/kg | Activity [4]: 25% | Activity [2]: 41%

CC(=O)O[C@H]1[C@H]2Oc3nc(=N)ccn3[C@@H]2O[C@@H]1COP(=O)(O)O
MTD at 504 h [3]: > 1500 mg/kg | Activity [4]: 30.7% | Activity [1]: 13.3% | Activity [2]: 46.9% | Activity [6]: 57.3%

CCCCCCCC(=O)O[C@H]1[C@H]2Oc3nc(=N)ccn3[C@@H]2O[C@@H]1COP(=O)(O)O
MTD at 504 h [3]: 500 mg/kg | Activity [4]: 50.7% | Activity [5]: 6.3% | Activity [2]: 50.7% | Activity [6]: 76%

CCCCCCCCCCCCCCCC(=O)O[C@H]1[C@H]2Oc3nc(=N)ccn3[C@@H]2O[C@@H]1COP(=O)(O)O
MTD at 504 h [3]: 500 mg/kg | Activity [4]: 116.4% | Activity [5]: 27.4% | Activity [2]: 43% | Activity [6]: >441.1%
